# Data taken from ChEMBL document CHEMBL1128311, “Probes for narcotic receptor-mediated phenomena. 20. Alteration of opioid receptor subtype selectivity of the 5-(3-hydroxyphenyl)morphans by application of the message-address concept: preparation of delta-opioid receptor ligands” (J Med Chem, 1995).
# Where “and” joins values, the source holds several entries; their conditions need not be identical. Equal values may be shown once.
# Tests used:
# Mu-type opioid receptor [1] = biological target: Mu-type opioid receptor (Rattus norvegicus, UniProt P33535); assay: Inhibition of [3H]DAMGO radioligand binding to rat brain opioid receptor mu 1.
# Sequence of Mu-type opioid receptor (Rattus norvegicus, UniProt P33535) (P33535 whole entry): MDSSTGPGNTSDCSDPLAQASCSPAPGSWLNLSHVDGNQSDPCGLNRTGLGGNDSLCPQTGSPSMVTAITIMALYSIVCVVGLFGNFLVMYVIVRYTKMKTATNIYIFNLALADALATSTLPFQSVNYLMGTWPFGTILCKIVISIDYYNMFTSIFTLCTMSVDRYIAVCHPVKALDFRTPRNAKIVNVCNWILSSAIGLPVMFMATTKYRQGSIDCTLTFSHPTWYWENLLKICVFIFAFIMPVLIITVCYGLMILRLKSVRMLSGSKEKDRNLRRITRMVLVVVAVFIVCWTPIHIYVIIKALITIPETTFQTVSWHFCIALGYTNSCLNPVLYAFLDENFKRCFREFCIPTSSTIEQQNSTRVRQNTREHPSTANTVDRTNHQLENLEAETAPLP
# Outline: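 Rat brain membranes labelled with [3H]DAMGO (1-3 nM). Incubation 4 h at 25 °C in 50 mM Tris-HCl pH 7.4 with protease inhibitor cocktail. Nonspecific binding with 20 μM levallorphan. 8-10 drug concentrations, run twice. Dilutions in 10 mM Tris-HCl pH 7.4 with 1 mg/mL BSA. IC50 from curve fitting.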
# [2] = biological target: T1, Kappa-type opioid receptor (Cavia porcellus, UniProt P41144); assay: Inhibition of [3H]U-69593 radioligand binding to Guinea pig opioid receptor kappa 1.
# T1 sequence (P41144 whole entry): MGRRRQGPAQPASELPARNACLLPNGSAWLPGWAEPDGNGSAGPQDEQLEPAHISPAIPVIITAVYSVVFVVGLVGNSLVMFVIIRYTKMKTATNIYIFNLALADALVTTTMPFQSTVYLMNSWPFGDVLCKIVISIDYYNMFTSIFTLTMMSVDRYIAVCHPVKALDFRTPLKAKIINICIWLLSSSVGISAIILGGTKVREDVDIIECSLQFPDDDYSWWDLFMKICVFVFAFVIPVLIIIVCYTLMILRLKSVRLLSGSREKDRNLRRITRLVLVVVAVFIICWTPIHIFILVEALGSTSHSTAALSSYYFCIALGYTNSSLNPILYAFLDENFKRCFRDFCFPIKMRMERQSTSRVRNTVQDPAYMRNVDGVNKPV
# [3] = biological target: Delta-type opioid receptor (Rattus norvegicus, UniProt P33533); assay: Inhibition of [3H]DADLE radioligand binding to rat brain opioid receptor delta 1.
# Sequence of Delta-type opioid receptor (Rattus norvegicus, UniProt P33533) (P33533 whole entry): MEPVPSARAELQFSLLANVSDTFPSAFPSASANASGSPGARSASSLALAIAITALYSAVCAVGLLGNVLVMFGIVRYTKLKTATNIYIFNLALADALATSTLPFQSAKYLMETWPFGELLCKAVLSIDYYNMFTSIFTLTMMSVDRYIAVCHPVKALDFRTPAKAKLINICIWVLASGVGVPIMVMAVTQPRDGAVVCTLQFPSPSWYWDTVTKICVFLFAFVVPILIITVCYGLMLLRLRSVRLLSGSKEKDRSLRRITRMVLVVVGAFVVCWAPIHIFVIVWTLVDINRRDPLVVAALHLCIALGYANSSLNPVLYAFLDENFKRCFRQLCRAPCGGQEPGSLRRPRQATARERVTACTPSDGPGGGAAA
# [4] = biological target: Opioid receptors; mu & delta (Rattus norvegicus) (UniProt P33533+P33535); assay: Selectivity as the ratio of IC50 value against mu receptor to that of delta receptor.; format: protein assay
# Sequence of Opioid receptors; mu & delta (Rattus norvegicus) (P33533 whole entry, looked up): as the sequence (P33533 whole entry) above
# Sequence of Opioid receptors; mu & delta (Rattus norvegicus) (P33535 whole entry, looked up): as the sequence (P33535 whole entry) above
# [5] = biological target: Delta-type opioid receptor (Mus musculus, UniProt P32300); assay: (§1) Opioid activity against delta-receptor of isolated mouse vas deferens(MVD) at 30 uM
# Sequence of Delta-type opioid receptor (Mus musculus, UniProt P32300) (P32300 whole entry): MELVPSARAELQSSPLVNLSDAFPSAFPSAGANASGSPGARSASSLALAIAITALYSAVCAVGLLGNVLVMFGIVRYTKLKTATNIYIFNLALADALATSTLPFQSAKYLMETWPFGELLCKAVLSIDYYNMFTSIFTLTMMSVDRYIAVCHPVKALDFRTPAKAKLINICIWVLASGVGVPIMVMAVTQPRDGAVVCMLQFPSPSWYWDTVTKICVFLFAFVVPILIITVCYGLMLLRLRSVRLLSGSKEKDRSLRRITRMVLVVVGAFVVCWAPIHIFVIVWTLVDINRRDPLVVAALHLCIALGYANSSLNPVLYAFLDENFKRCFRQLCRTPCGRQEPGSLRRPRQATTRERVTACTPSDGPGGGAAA
# Outline: (§2)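 Electrically stimulated contractions of male ICR mouse vas deferens (25-40 g mice) and male Hartley guinea pig ileum longitudinal muscle myenteric plexus strips (250-500 g animals). Tissues held in 37 °C oxygenated Krebs bicarbonate (Mg-free for MVD) at 1 g tension (0.5 g for MVD). Percent inhibition is the contraction height in the 1 min before agonist versus at maximal inhibition. IC50 from nonlinear least squares fit over 2-4 tissues.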
# Mu-type opioid receptor [6] = biological target: Mu-type opioid receptor (Cavia porcellus, UniProt P97266); assay: The opioid activity against the mu-receptor in the isolated guinea pig ileum(GPI); format: tissue-based; outline: as §2
# Sequence of Mu-type opioid receptor (Cavia porcellus, UniProt P97266) (P97266 whole entry): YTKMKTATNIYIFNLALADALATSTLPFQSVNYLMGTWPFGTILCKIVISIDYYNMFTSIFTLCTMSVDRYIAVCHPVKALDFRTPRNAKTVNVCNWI
# [7] = biological target: Delta-type opioid receptor (Mus musculus) (UniProt P32300); assay: as §1; outline: as §2
# Sequence of Delta-type opioid receptor (Mus musculus) (P32300 whole entry): as the sequence (P32300 whole entry) above
# [8] = biological target: T1, Kappa-type opioid receptor; assay: Inhibition of [3H]-U-69,593 radioligand binding to Guinea pig Opioid receptor kappa 1; not determined
# Outline: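 Guinea pig brain membranes depleted of μ and δ sites by pretreatment with irreversible ligands BIT and FIT, labelled with [3H]-U69,593 (1.2-2.3 nM). Incubation 4-6 h at 25 °C in 50 mM Tris-HCl pH 7.4 with protease inhibitor cocktail and 1 μg/mL captopril. Nonspecific binding with 1 μM U69,593. 8-10 drug concentrations, run twice. IC50 from curve fitting.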
Compound,IC50 (Mu-type opioid receptor [1]),IC50 [2] [nM],IC50 [3] [nM],Selectivity [4],IC50 [5],IC50 (Mu-type opioid receptor [6]),inhibition [7] [%],IC50 [8] [nM]
C=CCN1CCC2(c3cccc(O)c3)CC1Cc1[nH]c3ccccc3c12 (stereo not drawn),361 nM,2160,140,2.58,–,–,–,–
CCCCN1CCC2(c3cccc(O)c3)CC1Cc1[nH]c3ccccc3c12 (stereo not drawn),72.4 nM,> 1000,18,4.02,–,–,–,–
Oc1cccc(C23CCN(Cc4ccccc4)C(Cc4[nH]c5ccccc5c42)C3)c1 (stereo not drawn),508 nM,90,184,2.76,–,–,–,–
CN1CCC2(c3cccc(O)c3)Cc3[nH]c4c(ccc5ccccc54)c3C1C2 (stereo not drawn),366 nM,> 1000,1050,0.35,–,–,–,–
"CN1CCC2(c3cccc(O)c3)CC1Cc1[nH]c3ccccc3c12 (single isomer, unassigned; (-)) [listing 1 of 2 here]",–,–,–,2.54,–,–,–,–
CN1CCC2(c3cccc(O)c3)Cc3[nH]c4ccccc4c3C1C2 (stereo not drawn),43.9 nM,798,> 1000,< 0.04,–,–,–,–
CN1CCC2(c3cccc(O)c3)CC(=O)CC1C2 (stereo in doubt; 13) [listing 1 of 2 here],–,–,–,0.03,–,–,–,–
"CN1CCC2(c3cccc(O)c3)CC(=O)CC1C2 (single isomer, unassigned; (+)) [listing 1 of 2 here]",137 nM,5070,1140,–,–,–,–,–
Oc1cccc(C23CCN(CCc4ccccc4)C(Cc4[nH]c5ccccc5c42)C3)c1 (stereo not drawn) [listing 1 of 2 here],–,–,–,8.88,–,–,–,–
"CN1CCC2(c3cccc(O)c3)CC1Cc1[nH]c3ccccc3c12 (single isomer, unassigned; (-)) [listing 2 of 2 here]",14.2 nM,–,5.6,–,393 nM,2350 nM,–,–
CN1CCC2(c3cccc(O)c3)CCCC1C2 (stereo in doubt; (-)-1) [listing 1 of 2 here],20.8 nM,819,> 1000,–,–,639 nM,–,–
CN1CCC2(c3cccc(O)c3)CC1Cc1[nH]c3ccccc3c12 (stereo not drawn),21.4 nM and 29.8 nM,> 1000,–,–,1390 nM and 347 nM,1940 nM and 2070 nM,–,–
"CN1CCC2(c3cccc(O)c3)CCCC1C2 (single isomer, unassigned; (+)) [listing 1 of 2 here]",–,–,–,< 0.02,–,–,–,–
"Oc1cccc(C23CCN(CCc4ccccc4)C(Cc4[nH]c5ccccc5c42)C3)c1 (single isomer, unassigned; (-)) [listing 1 of 2 here]",–,–,–,4.03,–,–,–,–
"Oc1cccc(C23CCN(CCc4ccccc4)C(Cc4[nH]c5ccccc5c42)C3)c1 (single isomer, unassigned; (-)) [listing 2 of 2 here]",25 nM,> 1000,6.2,–,–,–,–,–
CCCCCN1CCC2(c3cccc(O)c3)CC1Cc1[nH]c3ccccc3c12 (stereo not drawn),23.5 nM,993,6.9,3.41,–,–,–,–
CN1CCC2(c3cccc(O)c3)Cc3nc4ccccc4cc3C1C2 (stereo not drawn),–,197,–,–,–,–,–,–
"CN1CCC2(c3cccc(O)c3)CC(=O)CC1C2 (single isomer, unassigned; (-)) [listing 1 of 2 here]",–,–,–,0.12,–,–,–,–
CN1CCC2(c3cccc(O)c3)CC1C[C@@H](NC(=O)c1ccccc1)C2 (stereo partly drawn),–,5560,487,–,–,–,–,–

Compound,IC50 (Mu-type opioid receptor [1]),IC50 [2] [nM],IC50 [3] [nM],Selectivity [4],IC50 [5],IC50 (Mu-type opioid receptor [6]),inhibition [7] [%],IC50 [8] [nM]
Oc1cccc(C23CCN(CCc4ccccc4)C(Cc4[nH]c5ccccc5c42)C3)c1 (stereo not drawn) [listing 2 of 2 here],50.6 nM,> 1000,5.7,–,–,–,–,–
CN1CCC2(c3cccc(O)c3)CC1C[C@@H](NC(=O)Cc1ccccc1)C2 (stereo partly drawn),119 nM,2220,227,0.52,–,–,–,–
CCCCCCCN1CCC2(c3cccc(O)c3)CC1Cc1[nH]c3ccccc3c12 (stereo not drawn),66.6 nM,> 1000,46.7,1.43,–,–,–,–
CN1CCC2(c3cccc(O)c3)CC1Cc1[nH]c3ccc4ccccc4c3c12 (stereo not drawn),> 1000 nM,> 1000,> 10000,–,–,–,–,–
CN1CCC2(c3cccc(O)c3)CC(=O)CC1C2 (stereo in doubt; 13) [listing 2 of 2 here],21.2 nM,2030,720,–,–,–,–,–
"CN1CCC2(c3cccc(O)c3)CC(=O)CC1C2 (single isomer, unassigned; (+)) [listing 2 of 2 here]",–,–,–,0.12,–,–,–,–
CN1CCC2(c3cccc(O)c3)CC1Cc1[nH]c3c(ccc4ccccc43)c12 (stereo not drawn),208 nM,> 1000,12.6,16.5,–,–,–,–
CN1CCC2(c3cccc(O)c3)CCCC1C2 (stereo in doubt; (-)-1) [listing 2 of 2 here],–,–,–,< 0.02,–,–,26,–
CCCCCCN1CCC2(c3cccc(O)c3)CC1Cc1[nH]c3ccccc3c12 (stereo not drawn),70.6 nM,> 1000,34,2.08,–,–,–,–
Oc1cccc(C23CCN(CC4CC4)C(Cc4[nH]c5ccccc5c42)C3)c1 (stereo not drawn),180 nM,934,84.1,2.14,–,–,–,–
Oc1cccc(C23CCNC(Cc4[nH]c5ccccc5c42)C3)c1 (stereo not drawn),357 nM,> 10000,69.5,5.14,–,–,–,–
CC(C)C[C@@H](NC(=O)[C@H](Cc1ccccc1)NC(=O)CNC(=O)[C@@H](C)NC(=O)[C@@H](N)Cc1ccc(O)cc1)C(=O)O [DADLE],–,–,–,–,–,28.8 nM,–,1.71
CCCN1CCC2(c3cccc(O)c3)CC1Cc1[nH]c3ccccc3c12 (stereo not drawn),300 nM,> 1000,40.5,7.4,–,–,–,–
"Oc1cccc(C23CCN(CCc4ccccc4)C(Cc4[nH]c5ccccc5c42)C3)c1 (single isomer, unassigned; (+)) [listing 1 of 2 here]",–,–,–,< 0.09,–,–,–,–
"CN1CCC2(c3cccc(O)c3)CC(=O)CC1C2 (single isomer, unassigned; (-)) [listing 2 of 2 here]",33.5 nM,981,273,–,–,–,–,–
"CN1CCC2(c3cccc(O)c3)CCCC1C2 (single isomer, unassigned; (+)) [listing 2 of 2 here]",21.4 nM,910,> 1000,–,557 nM,169 nM,–,–
"Oc1cccc(C23CCN(CCc4ccccc4)C(Cc4[nH]c5ccccc5c42)C3)c1 (single isomer, unassigned; (+)) [listing 2 of 2 here]",89.2 nM,> 1000,> 1000,–,–,–,–,–
CN1CCC2(c3cccc(O)c3)C/C(=N/Nc3ccccc3)CC1C2 (stereo not drawn),8.7 nM,241,111,0.08,–,–,–,–
CCN1CCC2(c3cccc(O)c3)CC1Cc1[nH]c3ccccc3c12 (stereo not drawn),1260 nM,> 1000,233,5.4,–,–,–,–
